Experimental data gathered from unrelated publications.
Target: Mitogen-activated protein kinase kinase kinase kinase 1 (MAP4K1, Homo sapiens, UniProt Q92918)

SMILES | test | setting | quantity | value
CCCCC(=O)Nc1ccc(-c2ccc3ncn(CCC)c(=O)c3c2)cn1 | binding, competition with immobilised ligand | 0.5 µM | remaining binding | 100%
C=CC(=O)N1CCC[C@@H](n2nc(-c3ccc(Oc4ccccc4)cc3)c3c(N)ncnc32)C1 | enzyme activity, inhibitor | 1 µM | inhibition | 10%
CN1CCN(C(=O)c2ccc(NC(=O)Nc3ccc(N(C)c4ccnc(Nc5ccc(CS(C)(=O)=O)cc5)n4)cc3)cc2)CC1 | binding, competition with immobilised ligand | 1 µM | remaining binding | 2.6%
C#Cc1cc(-c2cc(Nc3nc(N[C@@H](C)c4ccc(F)cn4)ncc3Cl)n[nH]2)ccc1C=O | enzyme activity, inhibitor | 0.2 µM | inhibition | 47.8%
COc1ccc2oc(-c3ccc4nc(N)oc4c3)c/c(=N\c3ccccc3NC(=O)CCN)c2c1 | binding | 1 µM | remaining binding | 109%
C[C@H]1CC[C@H](n2c3cnccc3c3cnc(Nc4ccc5c(n4)CCN(C(=O)CO)C5)nc32)CC1 | binding, competition with immobilised ligand | 1 µM | remaining binding | 66%
CO[C@@H]1[C@H](N(C)C(=O)c2ccccc2)C[C@H]2O[C@]1(C)n1c3ccccc3c3c4c(c5c6ccccc6n2c5c31)C(=O)NC4 | enzyme activity, inhibitor | 1 µM | inhibition | 80%
CC(C)S(=O)(=O)c1ccc2nccc(Nc3ccc4sc(C5CCCC5)nc4c3)c2c1 | enzyme activity, inhibitor | 1 µM | activity vs control | 102%
